Our source for the Activity values is ChEMBL document CHEMBL5712087, “Targeting bromodomain-containing protein 4 (BRD4) inhibits MYC expression in colorectal cancer cells” (Neoplasia, 2019).

What all share (format): cell-based
The target in assay [1] is T1, von Hippel-Lindau disease tumor suppressor/Bromodomain-containing protein 4 (Homo sapiens) (UniProt O60885+P40337). As to the kind of experiment: PROTAC activity at BRD4/VHL E3 ligase in human fibroblast cells assessed as effect on MYC protein expression at 100 to 250 nM for 24 hrs by Western blot analysis. The following applies: dose 100-250 nM. The method in brief:
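Normal human dermal fibroblasts in 10% FCS medium were treated with 100 or 250 nM PROTAC. BRD4 and MYC protein were assessed by western blot (15 µg RIPA lysate, 10% SDS-PAGE, primary 1:1,000 overnight at 4 °C), with GAPDH/β-actin as loading control.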

Assay [2] addresses T1, von Hippel-Lindau disease tumor suppressor/Bromodomain-containing protein 4 (Homo sapiens). As to the kind of experiment: PROTAC activity at BRD4/VHL E3 ligase in human LS174T dbet1 resistant cells assessed as MYC protein expression at 500 to 1000 nM for 24 hrs by Western blot analysis. As to conditions: dose 500-1000 nM. In a few lines:
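Resistant LS174t cells were derived by four months' exposure to rising dBET1 concentrations, with outgrowing cells expanded. Resistant and parental cells were then treated and analysed for BRD4 and MYC protein by western blot (GAPDH/β-actin control) and for MYC mRNA by qPCR normalised to PPIA/ACTB (ΔΔCq).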

The target is the same in assay [3]. As to the kind of experiment: PROTAC activity at BRD4/VHL E3 ligase in human LS174T cells assessed as BRD4 protein degradation at 100 to 1000 nM for 24 hrs by Western blot analysis. As to conditions: dose 100-1000 nM. The method in brief: (§1)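 LS174t cells (RPMI 1640, 10% FCS) were exposed to 1 nM–10 µM for 24 h. Lysates in RIPA with inhibitors and 2.5 mmol/l DTT; 15 µg protein was run on 10% SDS-PAGE and transferred to nitrocellulose. BRD4 or MYC primary antibodies were used at 1:1,000 overnight at 4 °C, HRP secondary 1:10,000, and GAPDH/β-actin as loading control. Detection was by chemiluminescence.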

The target is the same in assay [4]. As to the kind of experiment: PROTAC activity at BRD4/VHL E3 ligase in human HT-29 cells assessed as decrease in MYC protein expression at 5 to 10 uM for 24 hrs by Western blot analysis. The following applies: dose 5-10 µM. The method in brief:
(§2)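 Eight CRC lines exposed 24 h to PROTAC at 5 or 10 µM (stocks 2 mM in DMSO, diluted in PBS or medium). Lysis in RIPA with protease/phosphatase inhibitors and 2.5 mmol/l DTT; 15 µg protein on 10% SDS-PAGE, semi-dry transfer to nitrocellulose. Anti-BRD4 or anti-MYC at 1:1,000 overnight at 4 °C; GAPDH or β-actin loading control; chemiluminescence.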

Assay [5] has the same target. The assay is described as follows: PROTAC activity at BRD4/VHL E3 ligase in human HCT116 p53+/+ cells assessed as decrease in BRD4 protein degradation at 5 to 10 uM for 24 hrs by Western blot analysis. The following applies: HCT-116, dose 5-10 µM. In a few lines: as §2
The target is the same in assay [6]. The assay is described as follows: PROTAC activity at BRD4/VHL E3 ligase in human SW480 cells assessed as decrease in BRD4 protein degradation at 5 to 10 uM for 24 hrs by Western blot analysis. As to conditions: dose 5-10 µM. In a few lines: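 Eight CRC lines, including LS174t (RPMI 1640) and SW480 (DMEM/HamsF12), all with 10% FCS, were treated with PROTAC at 5 and 10 µM. BRD4 and MYC proteins were detected by immunoblot (RIPA lysate, 15 µg, 10% gel, primary 1:1,000 overnight at 4 °C), with GAPDH/β-actin as loading control.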

Assay [7] has the same target. The assay is described as follows: PROTAC activity at BRD4/VHL E3 ligase in human COLO 320 cells assessed as decrease in MYC protein expression at 5 to 10 uM for 24 hrs by Western blot analysis. The following applies: dose 5-10 µM. In a few lines:
as §2

For assay [8] the target is unchanged. The assay is described as follows: PROTAC activity at BRD4/VHL E3 ligase in human DLD-1 cells assessed as decrease in BRD4 protein degradation at 5 to 10 uM for 24 hrs by Western blot analysis. The following applies: dose 5-10 µM. In a few lines: as §2
Assay [9] shares this target. The assay is described as follows: PROTAC activity at BRD4/VHL E3 ligase in human LS174T cells assessed as BRD4 protein degradation at 250 nM for 2 hrs and measured 22 hrs after washout by Western blot analysis. The method in brief:
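LS174t cells were exposed to PROTAC for 2 h. For washout, the PROTAC was removed by changing the culture medium and cells were harvested 22 h later. BRD4 was assessed by western blot (15 µg lysate, 10% SDS-PAGE, chemiluminescence), normalised against GAPDH/β-actin.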

Assay [10] has the same target. As to the kind of experiment: PROTAC activity at BRD4/VHL E3 ligase in human COLO 320 cells assessed as decrease in BRD4 protein degradation at 5 to 10 uM for 24 hrs by Western blot analysis. The following applies: dose 5-10 µM. In a few lines:
as §2

Assay [11] shares this target. As to the kind of experiment: PROTAC activity at BRD4/VHL E3 ligase in human Caco-2 cells assessed as decrease in BRD4 protein degradation at 5 to 10 uM for 24 hrs by Western blot analysis. As to conditions: dose 5-10 µM. In a few lines: as §2
For assay [12] the target is unchanged. As to the kind of experiment: PROTAC activity at BRD4/VHL E3 ligase in human LS174T cells assessed as complete BRD4 protein degradation at […] for 24 hrs by Western blot analysis. In a few lines:
as §1

Assay [13] concerns the target T2, Protein cereblon/Bromodomain-containing protein 4 (Homo sapiens) (UniProt O60885+Q96SW2). As to the kind of experiment: PROTAC activity at BRD4/Cereblon in human fibroblast cells assessed as decrease in BRD4 protein degradation at 500 to 1000 nM for 24 hrs by Western blot analysis. The following applies: dose 500-1000 nM. The method in brief:
(§3)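 Cells treated 24 h across 1 nM–10 µM range (fibroblasts at 500/1000 nM). Immunoblot: RIPA lysate with 2.5 mmol/l DTT, 15 µg per lane on 10% SDS-PAGE, nitrocellulose, 5% milk block 1 h. BRD4 or MYC primary 1:1,000 overnight at 4 °C, HRP secondary 1:10,000 for 60 min; GAPDH/β-actin loading control; ECL detection.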

In assay [14] the target is T2, Protein cereblon/Bromodomain-containing protein 4 (Homo sapiens). As to the kind of experiment: PROTAC activity at BRD4/Cereblon in human DLD-1 cells assessed as decrease in MYC protein expression at 5 to 10 uM for 24 hrs by Western blot analysis. As to conditions: dose 5-10 µM. In a few lines:
as §2

Assay [15] has the same target. The assay is described as follows: PROTAC activity at BRD4/Cereblon in human LS174T cells assessed as decrease in MYC protein expression at […] for 24 hrs by Western blot analysis. In a few lines:
as §3

For assay [16] the target is unchanged. The assay is described as follows: PROTAC activity at BRD4/Cereblon in human LS174T cells assessed as complete BRD4 protein degradation at […] for 24 hrs by Western blot analysis. In a few lines: as §3
Assay [17] has the same target. The assay is described as follows: PROTAC activity at BRD4/Cereblon in human LS174T-dbet1 resistant cells assessed as MYC mRNA level at 500 to 1000 nM for 24 hrs by RT-qPCR analysis. As to conditions: dose 500-1000 nM. In a few lines: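 Total RNA from 10^6 cells after 24 h treatment, Trizol-extracted and integrity-checked. 0.7 µg reverse transcribed, then SYBR-type qPCR: 95 °C 5 min, 40 cycles of 95 °C 15 s/60 °C 60 s. Melting curves checked. MYC or BRD4 normalised to PPIA and ACTB by ΔΔCq. At least three experiments; means ± SD.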

Assay [18] shares this target. As to the kind of experiment: PROTAC activity at BRD4/Cereblon in human LS174T cells assessed as BRD4 protein degradation at 100 to 1000 nM for 24 hrs by Western blot analysis. As to conditions: dose 100-1000 nM. In a few lines: as §3

Active and inactive are the calls of the source. No cut-off for these calls is given here.

T1 sequence (P40337 whole entry, looked up, other chains not shown): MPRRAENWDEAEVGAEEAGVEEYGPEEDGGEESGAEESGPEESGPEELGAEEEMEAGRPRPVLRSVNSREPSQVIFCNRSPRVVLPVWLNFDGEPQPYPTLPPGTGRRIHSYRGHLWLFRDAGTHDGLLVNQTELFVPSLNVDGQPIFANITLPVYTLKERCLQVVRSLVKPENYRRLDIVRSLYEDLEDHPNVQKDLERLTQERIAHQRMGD
T2 sequence (Q96SW2 whole entry, looked up, other chains not shown): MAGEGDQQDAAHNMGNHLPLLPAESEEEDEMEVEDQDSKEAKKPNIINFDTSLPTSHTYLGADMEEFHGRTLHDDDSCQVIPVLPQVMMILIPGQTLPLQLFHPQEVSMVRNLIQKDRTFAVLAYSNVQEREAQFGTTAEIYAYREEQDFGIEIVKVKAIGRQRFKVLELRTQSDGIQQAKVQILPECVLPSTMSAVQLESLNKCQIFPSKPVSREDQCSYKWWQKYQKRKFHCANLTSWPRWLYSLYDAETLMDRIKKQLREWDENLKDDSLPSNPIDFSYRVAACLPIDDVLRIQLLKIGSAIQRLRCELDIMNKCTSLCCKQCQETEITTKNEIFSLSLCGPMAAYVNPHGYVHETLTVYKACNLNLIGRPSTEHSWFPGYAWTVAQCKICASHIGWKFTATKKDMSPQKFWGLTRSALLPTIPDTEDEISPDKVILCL

Consider `Cc1ncsc1-c1ccc(CNC(=O)[C@@H]2C[C@@H](O)CN2C(=O)[C@@H](NC(=O)COCCOCCOCCNC(=O)C[C@@H]2N=C(c3ccc(Cl)cc3)c3c(sc(C)c3C)-n3c(C)nnc32)C(C)(C)C)cc1`, for which the outcome in assay [1], in assay [8] and in assay [9] was inactive. Further, the result in [2], in assay [4], in [5], in [6], in [7] and in [10] was Active. In addition, the result in [11] and in assay [12] was Active. Moreover, the Activity entry in assay [3] was “Dose-Dependent Effect”.
In the case of `Cc1sc2c(c1C)C(c1ccc(Cl)cc1)=N[C@@H](CC(=O)NCCCCNC(=O)COc1cccc3c1C(=O)N(C1CCC(=O)NC1=O)C3=O)c1nnc(C)n1-2` (stereo partly drawn), the outcome in assay [13], in [14], in assay [15] and in assay [16] was Active. In addition, in assay [17], the outcome was inactive. The Activity result in assay [18] is “Dose-Dependent Effect”.
